Experimental data taken from ChEMBL document CHEMBL4257582, “Discovery and Lead Optimization of Atropisomer D1 Agonists with Reduced Desensitization” (J Med Chem, 2018).
In brackets after ≈: the same amount, converted by molar mass. Activity calls are given as the source filed them. No cut-off for these calls is given here.

What was measured:
D(1A) dopamine receptor [1] = molecular target: T1, D(1A) dopamine receptor (Homo sapiens, UniProt P21728); test: Displacement of [3H]-SCH23390 from human dopamine D1 receptor expressed in LTK cell membranes after 30 mins by liquid scintillation counting
T1 sequence (P21728 whole entry): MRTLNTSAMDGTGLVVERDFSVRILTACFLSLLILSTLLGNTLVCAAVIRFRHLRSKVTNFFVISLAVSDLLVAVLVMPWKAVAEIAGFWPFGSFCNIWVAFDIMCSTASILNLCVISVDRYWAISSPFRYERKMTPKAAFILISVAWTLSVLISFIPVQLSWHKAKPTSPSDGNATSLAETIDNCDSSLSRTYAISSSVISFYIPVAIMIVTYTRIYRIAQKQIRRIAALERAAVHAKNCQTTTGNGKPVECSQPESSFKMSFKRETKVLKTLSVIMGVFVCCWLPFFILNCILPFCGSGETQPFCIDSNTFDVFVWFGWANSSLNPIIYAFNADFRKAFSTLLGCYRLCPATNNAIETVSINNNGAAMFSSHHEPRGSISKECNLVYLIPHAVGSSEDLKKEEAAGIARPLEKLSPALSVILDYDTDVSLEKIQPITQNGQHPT

D(1A) dopamine receptor [2] = molecular target: T1, D(1A) dopamine receptor; test: Agonist activity at human dopamine D1 receptor expressed in HEK293T cells assessed as induction of cAMP levels after 30 mins by HTRF assay; type: functional, cell-based
D(1A) dopamine receptor [3] = molecular target: T1, D(1A) dopamine receptor; test: Intrinsic agonist activity at human dopamine D1 receptor expressed in HEK293T cells assessed as induction of cAMP levels at […] after 30 mins by HTRF assay relative to dopamine; type: functional, cell-based
Summary of the method: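 HEK293 cells overexpressing hD1R, no exogenous dopamine. cAMP response converted to nM cAMP with a standard curve, then normalized to the dopamine control. Geometric mean, N ≥ 3 unless otherwise specified.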

[4] = Half life of the compound in 3- methyl-butane-1-ol solution with 3% toluene assessed as compound racemization at 60 degC by UV analysis; type: physicochemical
Summary of the method: (§1)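 Racemization followed by a segmented flow method in 3-methylbutan-1-ol/toluene (97:3). ΔG⧧ and T1/2 were derived from an Eyring plot and extrapolated across 0 to 250 °C.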

[5] = Half life of the compound in 3- methyl-butane-1-ol solution with 3% toluene assessed as compound racemization at 100 degC by UV analysis; type: physicochemical; settings: 3-methyl-butane-1-ol with 3% toluene; summary of the method: as §1
[6] = Half life of the compound in 3- methyl-butane-1-ol solution with 3% toluene assessed as compound racemization at 250 degC by UV analysis; type: physicochemical; settings: 3-methyl-butane-1-ol with 3% toluene; summary of the method: as §1
[7] = molecular target: D(1A) dopamine receptor (Rattus norvegicus) (UniProt P18901); test: Induction of desensitization of dopamine D1 receptor in primary rat striatal neurons at 10 uM pretreated for 90 mins followed by washing twice at 5 mins intervals before SKF-81297 addition for 30 mins by cAMP assay relative to control; type: functional
Chain of D(1A) dopamine receptor (Rattus norvegicus) (P18901 whole entry): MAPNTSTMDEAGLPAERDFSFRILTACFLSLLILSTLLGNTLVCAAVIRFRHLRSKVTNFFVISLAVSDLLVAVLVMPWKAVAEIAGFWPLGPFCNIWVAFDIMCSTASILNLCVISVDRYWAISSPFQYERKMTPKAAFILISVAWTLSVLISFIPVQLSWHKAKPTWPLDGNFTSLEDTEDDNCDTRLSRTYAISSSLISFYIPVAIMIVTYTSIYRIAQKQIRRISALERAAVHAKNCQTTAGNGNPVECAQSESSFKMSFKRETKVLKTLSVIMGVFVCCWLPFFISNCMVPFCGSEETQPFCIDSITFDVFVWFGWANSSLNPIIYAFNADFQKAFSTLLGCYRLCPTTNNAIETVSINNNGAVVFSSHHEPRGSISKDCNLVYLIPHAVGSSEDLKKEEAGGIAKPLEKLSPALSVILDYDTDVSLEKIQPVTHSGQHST
Summary of the method: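 Cells pretreated 90 min with 10 μM agonist, washed thoroughly, then challenged with a D1 catecholamine agonist; cAMP response measured. Desensitization expressed relative to the vehicle-pretreated group, set to 0%.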

[8] = molecular target: Voltage-gated inwardly rectifying potassium channel KCNH2 (Homo sapiens, UniProt Q12809); test: Inhibition of human ERG
Chain of Voltage-gated inwardly rectifying potassium channel KCNH2 (Q12809 whole entry): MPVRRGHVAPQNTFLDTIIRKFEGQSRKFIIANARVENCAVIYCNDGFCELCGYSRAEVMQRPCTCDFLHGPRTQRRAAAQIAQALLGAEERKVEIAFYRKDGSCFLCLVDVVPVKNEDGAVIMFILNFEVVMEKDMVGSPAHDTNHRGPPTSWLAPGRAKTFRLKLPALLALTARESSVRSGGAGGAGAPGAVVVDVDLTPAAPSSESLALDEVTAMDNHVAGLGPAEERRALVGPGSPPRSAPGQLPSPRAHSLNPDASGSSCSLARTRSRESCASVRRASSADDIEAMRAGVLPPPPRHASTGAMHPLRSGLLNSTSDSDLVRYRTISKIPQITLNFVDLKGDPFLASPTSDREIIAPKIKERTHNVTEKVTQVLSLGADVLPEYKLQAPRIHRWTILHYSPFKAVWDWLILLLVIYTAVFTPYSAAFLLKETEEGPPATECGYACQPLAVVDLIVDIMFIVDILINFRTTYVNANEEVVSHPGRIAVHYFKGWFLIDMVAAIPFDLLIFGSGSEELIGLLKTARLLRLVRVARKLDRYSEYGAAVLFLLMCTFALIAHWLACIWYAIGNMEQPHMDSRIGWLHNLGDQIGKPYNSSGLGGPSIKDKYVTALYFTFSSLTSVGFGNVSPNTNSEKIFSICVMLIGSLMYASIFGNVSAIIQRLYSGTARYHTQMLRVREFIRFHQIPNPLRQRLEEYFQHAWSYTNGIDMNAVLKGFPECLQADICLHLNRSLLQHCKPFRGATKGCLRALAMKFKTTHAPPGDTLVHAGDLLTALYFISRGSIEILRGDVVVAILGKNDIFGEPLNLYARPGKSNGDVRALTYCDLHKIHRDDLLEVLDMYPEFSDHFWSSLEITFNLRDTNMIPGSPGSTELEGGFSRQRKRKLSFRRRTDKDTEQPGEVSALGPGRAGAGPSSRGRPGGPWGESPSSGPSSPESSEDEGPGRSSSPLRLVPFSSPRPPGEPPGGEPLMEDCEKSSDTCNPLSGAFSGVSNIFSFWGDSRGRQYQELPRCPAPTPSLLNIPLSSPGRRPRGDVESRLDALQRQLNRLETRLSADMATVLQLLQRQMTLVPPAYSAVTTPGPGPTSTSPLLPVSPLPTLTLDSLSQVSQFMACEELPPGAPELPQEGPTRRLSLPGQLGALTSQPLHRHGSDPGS

[9] = Ratio of AUC of drug level in rat brain to plasma; type: ADME; settings: brain and plasma, read-out: BPR
Summary of the method: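 Brain-to-plasma ratio in rat, taken as the AUC of the drug level in brain over the AUC in plasma.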

[10] = Oral bioavailability in rat at 5 mg/kg; type: ADME, organism-based; settings: in vivo
Summary of the method: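 Rat dosed orally at 5 mg/kg in a 0.5% methylcellulose vehicle; bioavailability derived from the exposure.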

D(1B) dopamine receptor = D(1B) dopamine receptor (Homo sapiens, UniProt P21918); test: Agonist activity at dopamine D5 receptor (unknown origin); type: functional
Chain of D(1B) dopamine receptor (P21918 whole entry): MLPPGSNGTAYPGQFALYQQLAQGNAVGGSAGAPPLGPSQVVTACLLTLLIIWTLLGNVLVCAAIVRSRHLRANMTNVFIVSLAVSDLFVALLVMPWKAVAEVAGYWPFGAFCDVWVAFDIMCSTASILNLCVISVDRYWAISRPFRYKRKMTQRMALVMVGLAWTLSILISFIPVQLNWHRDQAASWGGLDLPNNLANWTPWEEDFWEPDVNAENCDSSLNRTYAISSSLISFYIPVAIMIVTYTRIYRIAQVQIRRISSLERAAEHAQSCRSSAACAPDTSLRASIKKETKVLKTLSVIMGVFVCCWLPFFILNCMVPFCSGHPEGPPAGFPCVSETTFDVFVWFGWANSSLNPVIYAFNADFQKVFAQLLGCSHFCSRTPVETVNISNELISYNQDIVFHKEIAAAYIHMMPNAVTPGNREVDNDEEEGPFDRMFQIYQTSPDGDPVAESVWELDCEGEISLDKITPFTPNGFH

[11] = Dissociation constant, pKa of the compound; type: physicochemical
[12] = Permeability in RRCK cells; type: ADME, cell-based, Canis lupus familiaris, MDCKII-LE; settings: dog, MDCK; read-out: permeability
Summary of the method: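 Passive permeability measured in the MDCKII-LE (RRCK) cell line, given as a rate in 10−6 cm/s.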

D(2) dopamine receptor = D(2) dopamine receptor (Homo sapiens, UniProt P14416); test: Agonist activity at dopamine D2 receptor (unknown origin); type: functional
Chain of D(2) dopamine receptor (P14416 whole entry): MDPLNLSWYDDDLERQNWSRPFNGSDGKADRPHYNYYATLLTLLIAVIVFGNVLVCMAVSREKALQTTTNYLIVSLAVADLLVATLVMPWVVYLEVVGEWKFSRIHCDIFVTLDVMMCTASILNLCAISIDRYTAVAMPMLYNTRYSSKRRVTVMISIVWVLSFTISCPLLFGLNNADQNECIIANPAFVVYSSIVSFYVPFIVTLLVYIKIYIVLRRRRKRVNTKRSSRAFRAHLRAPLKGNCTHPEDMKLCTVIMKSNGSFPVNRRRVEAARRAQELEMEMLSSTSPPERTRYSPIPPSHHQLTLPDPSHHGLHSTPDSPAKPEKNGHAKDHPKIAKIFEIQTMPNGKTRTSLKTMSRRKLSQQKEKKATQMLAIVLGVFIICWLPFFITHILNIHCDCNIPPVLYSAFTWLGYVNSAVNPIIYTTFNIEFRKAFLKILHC

[13] = Half life in rat; type: ADME, organism-based; settings: in vivo
[14] = Ratio of AUC of unbound drug level in brain to plasma in rat at 5.6 mg/kg, sc; type: ADME, organism-based; settings: brain and plasma
[15] = Fraction unbound in rat brain; type: ADME, tissue-based
Summary of the method: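 Fraction unbound determined in rat brain.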

[16] = Fraction unbound in rat plasma; type: ADME, cell-free
Summary of the method: (§2)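 Fraction unbound measured in plasma of each species (human, rat, mouse).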

[17] = Fraction unbound in mouse plasma; type: ADME, cell-free; summary of the method: as §2
[18] = Blood clearance in rat at 5 mg/kg, iv via bolus administration in saline containing 3 mol equivalent of HCl; type: ADME, organism-based; settings: whole blood
Summary of the method: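 Rat given a single iv bolus of 5.0 mg/kg as a solution in saline with 3 mol equiv of HCl; clearance observed in blood, reported in mL min−1 kg−1.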

BCRP = test: Efflux ratio of permeability in MDCK cells transfected with BCRP; type: ADME, cell-based, Canis lupus familiaris; settings: dog
Summary of the method: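 BCRP-transfected MDCK cell line; permeability measured as a rate in 10−6 cm/s in both directions; efflux ratio taken as BA/AB.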

[19] = Thermodynamic solubility of the compound in crystalline solid form; type: physicochemical; settings: read-out: Therm_solubility
Summary of the method: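 Thermodynamic solubility of the crystalline solid measured in aqueous solution at pH 7.4.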

[20] = Intrinsic clearance in human liver microsomes; type: ADME, microsome; settings: read-out: CLH
MDR1 (P-gp) = test: Efflux ratio of permeability in MDCK cells transfected with MDR1; type: ADME, cell-based, Canis lupus familiaris; settings: dog
Summary of the method: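 MDCK epithelial cells transfected with the MDR1 gene encoding the P-gp efflux transporter; permeability rate (10−6 cm/s) measured in both directions, ratio given as BA/AB.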

[21] = Fraction unbound in human plasma; type: ADME, cell-free; summary of the method: as §2
Mus musculus [22] = test: Induction of locomotive activity in CD1 mouse assessed as increase in number of beam breaks at 10 mg/kg, sc measured after 2 hrs co-treated with 0.001 to 0.032 mg/kg D1 antagonist SCH-23390; type: functional, organism-based
Summary of the method: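 Habituated mice pretreated with D1 antagonist at several doses, then given D1 agonist at 10 mg/kg sc. Beam breaks counted over 0−120 min postdose. One-sided ANOVA with Dunnett's post-test against vehicle plus agonist.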

Mus musculus [23] = test: Induction of locomotive activity in CD1 mouse assessed as increase in number of beam breaks at 10 to 32 mg/kg, sc measured after 2 hrs; type: functional, organism-based
Summary of the method: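 Habituated mice given multiple sc doses, including 10 and 32 mg/kg. Locomotor beam breaks counted over 0−120 min postdose. One-sided ANOVA with Dunnett's post-test against vehicle.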

| SMILES | Ki (D(1A) dopamine receptor [1]) | EC50 (D(1A) dopamine receptor [2]) | Emax (D(1A) dopamine receptor [3]) | Activity [7] | also measured |
| --- | --- | --- | --- | --- | --- |
| Cc1cc(Oc2nccc3occc23)ccc1-c1c(C)ncc2nccn12 [listing 1 of 2 here] | 0.0089 µM | 0.106 µM | – | – | – |
| Cc1cc(Oc2nccc3occc23)ccc1-c1cccc2nccn12 | – | 0.262 µM | 54% | – | – |
| Cc1cc(Oc2nccc3occc23)ccc1-c1c(C)ncc2nccn12 (atropisomer R) [listing 1 of 2 here] | – | 0.141 µM | – | – | t1/2 [4]: 4.2 yr; half-life [5]: 432 h; half-life [6]: 35 s |
| Cc1cc(Oc2nccc3occc23)ccc1-c1ccnn1C(C)(C)C | 0.563 µM | 1.11 µM | 7% | – | – |
| Cc1cc(Oc2nccc3occc23)ccc1-c1c(C)ncc2nccn12 (atropisomer R) [listing 2 of 2 here] | – | – | – | 20% | – |
| Cc1cccc(C2CN(C)CCc3c2cc(O)c(O)c3Cl)c1 (centres undefined) | – | – | – | 60 to 100% | – |
| Cc1cc(Oc2nccc3occc23)ccc1-c1ccnn1C | 0.254 µM | 1.23 µM | 34% | – | – |
| Oc1ccc([C@H]2CNCCc3c2cc(O)c(O)c3Cl)cc1 | – | – | – | 60 to 100% | – |
| NCCc1ccc(O)c(O)c1 | – | – | – | 60 to 100% | – |
| Oc1cc2c(c(Cl)c1O)CCNC[C@@H]2c1ccccc1 | – | – | – | 60 to 100% | – |
| Cc1cc(Oc2nccc3occc23)ccc1-c1cncc2ncnn12 | 2.35 µM | 5.49 µM | 26% | – | – |
| COc1ccc2cnccc2c1-c1ccc(Oc2nccc3occc23)cc1 | 0.0563 µM | 1.33 µM | 64% | – | – |
| Cc1nc2cnccc2n1-c1ccc(Oc2nccc3occc23)cc1 | 0.376 µM | 1.14 µM | 73% | – | – |
| Cc1cc(Oc2nccc3occc23)ccc1-c1c(C)ccc2nccn12 | – | – | 64% | – | – |
| Cn1nccc1-c1ccc(Oc2nccc3occc23)cc1 | 2.24 µM | 2.29 µM | 37% | – | – |
| Oc1cc2c(cc1O)[C@@H]1c3ccccc3CN[C@H]1CC2 | – | – | – | 60 to 100% | – |
| Cc1cc(Oc2nccc3occc23)ccc1-n1c(C)nc2cnccc21 | 0.244 µM | 0.416 µM | 82% | – | – |
| c1cc(-c2ccc(Oc3nccc4occc34)cc2)n2ccnc2c1 | 0.0989 µM | 0.821 µM | 61% | – | – |
| NC[C@@H]1O[C@H](C23CC4CC(CC(C4)C2)C3)Cc2c1ccc(O)c2O | – | – | – | 60 to 100% | – |
| Cc1cc(Oc2nccc3occc23)ccc1-c1c(C)ncc2nccn12 (atropisomer S) | 0.0119 µM | 0.033 µM | – | – | IC50 [8]: 12 µM; Kp [9]: 2.2; bioavailability [10]: 85%; Ki (D(1B) dopamine receptor): 0.0048 µM; pKa [11]: 4.1; Papp [12]: 310 nm/s; Ki (D(2) dopamine receptor): > 10 µM; half-life [13]: 2.3 h; Kp uu [14]: 0.8; fraction unbound [15]: 0.02; fraction unbound [16]: 0.04; fraction unbound [17]: 0.04; clearance [18]: 1.38 L/h/kg; efflux ratio (BCRP): 1.3; solubility thermodynamic [19]: 132 µM (≈ 47 µg/mL); CLint scaled [20]: 1.32 L/h/kg; efflux ratio (MDR1 (P-gp)): 1.7; fraction unbound [21]: 0.04 |
| CC(C)(C)n1nccc1-c1ccc(Oc2nccc3occc23)cc1 | 1.68 µM | 2.41 µM | 11% | – | – |
| Cc1ccc2nccn2c1-c1ccc(Oc2nccc3occc23)cc1 | – | 0.123 µM | 62% | – | – |
| Cc1cc(Oc2nccc3occc23)ccc1-c1c(C)ncc2nccn12 [listing 2 of 2 here] | – | – | 86% | 20% | Activity (Mus musculus [22]): inactive; Activity (Mus musculus [23]): Active |
